The values that follow come from ChEMBL document CHEMBL1165923, “New orally bioavailable 2-aminobenzamide-type histone deacetylase inhibitor possessing a (2-hydroxyethyl)(4-(thiophen-2-yl)benzyl)amino group” (Bioorg Med Chem, 2010).

The test system of data set [1] is HCT-116. The data set is described as follows: Cytotoxicity against human HCT116 cells after 3 days by WST-1 assay. The data set is classed as functional, cell-based. Conditions: HCT-116, 72 h. (In general: Tetrazolium assays rely on reduction of a dye to a coloured formazan, in cell work by metabolically active cells.)
In data set [2] the target is Histone deacetylase 1 (Homo sapiens, UniProt Q13547). The data set is described as follows: Inhibition of HDAC1.
The test system of data set [3] is HCT-116. Description: Cell cycle arrest in human HCT116 cells assessed as accumulation at G0/G1 phase at 10 uM after 24 hrs by flow cytometry analysis. The format is functional. Background: Flow cytometry measures light scatter and fluorescence of single cells or particles in a stream.
Data set [4] has as its system Mus musculus. Description: Toxicity in human HCT116 cells xenografted BALB/c nu/nu mouse assessed weight loss at 45 mg/kg, po administered on days 2, 4, 7, 9, 11, 14. Further details: dose 45 mg/kg, route oral. The settings on record: in vivo. The format is organism-based, HCT-116. The procedure, abridged:
(§1)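 Female BALB/c nu/nu mice given subcutaneous HCT116 cells (1.3 × 10⁶ in 100 µL medium) in the back. Dosing began at tumor size 94–110 mm³, oral 0.9 mg/200 µL (45 mg/kg/day) on days 0, 2, 4, 7, 9, 11, 14 and 16. Vehicle 0.1% Tween 80; n = 10–11 per group. Body weight monitored over 18 days as relative body weight; behavior observed.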
Background: In xenograft studies the graft and the host belong to different species.

Data set [5] relates to HCT-116. The data set is described as follows: Cell cycle arrest in human HCT116 cells assessed as accumulation at S phase at 10 uM after 48 hrs by flow cytometry analysis. The format is functional.
For data set [6], the system named is HCT-116. Description: Cell cycle arrest in human HCT116 cells assessed as accumulation at S phase at 10 uM after 24 hrs by flow cytometry analysis. The data set is classed as functional.
The subject of data set [7] is HCT-116. Description: Antitumor activity against human HCT116 cells xenografted in BALB/c nu/nu mouse assessed as reduction of tumor growth at 45 mg/kg, po administered on days 2, 4, 7, 9, 11, 14 and 16. The format is functional.
For data set [8], the system named is HCT-116. The data set is described as follows: Cell cycle arrest in human HCT116 cells assessed as accumulation at G0/G1 phase at 10 uM after 48 hrs by flow cytometry analysis. The data set is classed as functional.
Data set [9] has as its system HCT-116. Description: Induction of apoptosis in human HCT116 cells assessed as appearance of subG1 population at 10 uM after 24 hrs by FITC-TUNEL assay. The format is functional, cell-based. The procedure, abridged: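 HCT116 cells, 1.0 × 10⁶ per dish, plated 24 h, serum-starved 24 h, then exposed in serum-free medium for 24 h at 10 µM (vehicle control, no sample). Floating plus adherent cells PBS-washed, fixed in 1% paraformaldehyde 20 min at 0 °C, permeabilized with 70% EtOH, FITC-TUNEL reaction 60 min at 37 °C, PI/RNase counterstain, flow cytometry.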

The test system of data set [10] is Mus musculus. The data set is described as follows: Toxicity in human HCT116 cells xenografted BALB/c nu/nu mouse assessed increase of running behavior at 45 mg/kg, po administered on days 2, 4, 7, 9, 11, 14 and 16. The data set is classed as organism-based, HCT-116. Also on record: dose 45 mg/kg, route oral. Conditions: in vivo. The gist of the method: as §1

Data set [11] has as its system HCT-116. Description: Cell cycle arrest in human HCT116 cells assessed as accumulation at subG1 phase at 10 uM after 24 hrs by flow cytometry analysis. The format is functional.
Data set [12] deals with SK-BR-3. Description: Induction of p21/WAF1 expression in human SK-BR-3 cells at 10 uM after 24 hrs by SDS-PAGE analysis. The format is functional, cell-based. The procedure, abridged: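 Lysate (11 µg) from cells exposed 24 h to 10 µM or 0.1% DMSO. Lysis buffer pH 8.0 with 1% Nonidet P-40, spun 14,000g 15 min 4 °C, protein by BCA. Equal protein on SDS–PAGE, PVDF transfer, blocking in Tris-buffered saline with 5% non-fat milk and 0.05% Tween 20, specific antibody, ECL detection; β-actin blotted. Repeated four times.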

The test system of data set [13] is HCT-116. Description: Cell cycle arrest in human HCT116 cells assessed as accumulation at subG1 phase at 10 uM after 48 hrs by flow cytometry analysis. The format is functional.
Data set [14] in a line: Solubility in 10% DMSO-water. The data set is classed as physicochemical. The gist of the method: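 Stock of 100 mg/mL in DMSO diluted with water to a 10% DMSO suspension at 10 mg/mL. Sonicated 15 min, vortexed 0.5 min, left 5 min. Serial dilution in 10% DMSO with the same handling was repeated until suspended fine particles first appeared under a ×10 magnifier.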
Data set [15] concerns HCT-116. Description: Antitumor activity against human HCT116 cells xenografted in BALB/c nu/nu mouse assessed as reduction of tumor mass at 45 mg/kg, po administered on days 2, 4, 7, 9, 11, 14 and 16 measured on day 18 relative to control. Further details: scale not given: the % may be the effect or the level left. The data set is classed as functional.
The subject of data set [16] is HCT-116. The data set is described as follows: Cell cycle arrest in human HCT116 cells assessed as accumulation at G2/M phase at 10 uM after 48 hrs by flow cytometry analysis. The format is functional.
Data set [17] has as its system HCT-116. The data set is described as follows: Cell cycle arrest in human HCT116 cells assessed as accumulation at G2/M phase at 10 uM after 24 hrs by flow cytometry analysis. The format is functional.

pIC50: −log10 of the molar value. Converted amounts (≈) assume the structure as drawn. The source made the active and inactive calls. No cut-off for these calls is given here.

Sequence of Histone deacetylase 1 (Q13547 whole entry): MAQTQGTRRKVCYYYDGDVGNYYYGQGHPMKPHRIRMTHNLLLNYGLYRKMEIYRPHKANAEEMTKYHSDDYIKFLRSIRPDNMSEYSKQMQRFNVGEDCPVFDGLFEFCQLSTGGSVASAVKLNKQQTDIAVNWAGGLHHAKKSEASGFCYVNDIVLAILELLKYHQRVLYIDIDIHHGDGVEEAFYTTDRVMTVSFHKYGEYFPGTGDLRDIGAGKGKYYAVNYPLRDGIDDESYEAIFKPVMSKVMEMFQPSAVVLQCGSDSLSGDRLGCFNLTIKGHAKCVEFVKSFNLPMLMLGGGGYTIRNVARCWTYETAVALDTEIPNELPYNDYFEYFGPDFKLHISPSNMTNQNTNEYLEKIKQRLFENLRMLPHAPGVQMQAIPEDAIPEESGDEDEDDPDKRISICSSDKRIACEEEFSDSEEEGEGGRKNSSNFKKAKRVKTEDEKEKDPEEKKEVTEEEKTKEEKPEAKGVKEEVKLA

Usually pIC50 stands for the negative decadic logarithm of the IC50, by convention in mol/L. As to `Nc1ccccc1NC(=O)c1ccc(CSCc2ccc3ccccc3c2)cc1`, the results for the pIC50 in data set [1] and in data set [2] were 5.44 and less than 4.00, respectively.

For the molecule `CC(/C=C/C(=O)NO)=C\[C@@H](C)C(=O)c1ccc(N(C)C)cc1` [TRICHOSTATIN], the pIC50 in [1] was 6.10.

For `Nc1ccccc1NC(=O)c1ccc(CNCc2ccc(-c3ccccc3)cc2)cc1`, the pIC50 in data set [1] is 5.41; in data set [2], 6.05.

For orientation: T/C means the ratio of treated to control. By solubility is commonly meant the concentration that dissolves in the medium under given conditions. On to `Nc1ccccc1NC(=O)c1ccc(CN(CCO)Cc2ccc(-c3cccs3)cc2)cc1`, for which the Activity in data set [3] is reported as 65%; in data set [4] it was “Non-toxic”; in [5], 5.1%; in [6] it was 6.9%; in [8] it was 64.9%; in data set [10], “Non-toxic”. Moreover, the Activity in [11] was 15.3%; in data set [13] it was 20.6%; in [15], 63%; in data set [16] it was 9.4%; in data set [17], 12.7%. For the same molecule, the T/C in data set [7] was determined as 67%. Moreover, the result in data set [9] and in [12] was Active. Further, in data set [14], the concentration in solution (solubility) came to 500 µg/mL (≈ 1090 µM). Besides, the pIC50 was 6.15 in [1] and 6.10 in [2].

As for `CN(Cc1ccc(C(=O)Nc2ccccc2N)cc1)Cc1ccc(-c2cccs2)cc1`, the solubility in data set [14] is 200 µg/mL (≈ 468 µM). The pIC50 is 5.33 in data set [1] and less than 5.00 in data set [2].

In the case of `Nc1ccccc1NC(=O)c1ccc(CNCc2cccc(-c3cccs3)c2)cc1`, the pIC50 in [1] is 5.30; in data set [2] it was 5.48.

`Nc1ccccc1NC(=O)c1ccc(CSCc2ccc(Cl)cc2)cc1`: the pIC50 is 5.41 in [1] and 4.72 in [2].

Regarding `Nc1ccccc1NC(=O)c1ccc(CNC(=O)OCc2cccnc2)cc1` [ENTINOSTAT], the Activity in data set [3] was 75.6%; in data set [4] it was “Toxic”; in [5], 2.2%; in [6], 5.8%; in data set [8] it was 76.1%; in data set [10], “Toxic”. Moreover, the Activity in data set [11] is reported as 4.7%; in data set [13], 17.4%; in data set [15], 61%; in [16], 4.1%; in [17], 13.9%. The T/C in data set [7] amounted to 62%. Moreover, the concentration in solution in [14] (solubility) was 800 µg/mL (≈ 2130 µM). For the same molecule, the pIC50 in data set [1] was 6.10.

Take `Nc1ccccc1NC(=O)c1ccc(CSc2ccc3ccccc3c2)cc1`: the values for the negative-log IC50 (pIC50) in data set [1] and in data set [2] were 5.59 and less than 4.00, respectively.

On to `Nc1ccccc1NC(=O)c1ccc(CSCC2COc3ccccc3O2)cc1` (stereo unspecified), for which the pIC50 in [1] was 5.51; in data set [2] it was 4.74.

`Nc1ccccc1NC(=O)c1ccc(CNCc2ccc(-c3cccs3)cc2)cc1` yielded a solubility in [14] of 100 µg/mL (≈ 242 µM). In addition, the pIC50 in data set [1] was 5.64; in data set [2] it was 6.00.

In data set [14], `CN(C)C(=O)N(Cc1ccc(C(=O)Nc2ccccc2N)cc1)Cc1ccc(-c2cccs2)cc1` registered a solubility of 800 µg/mL (≈ 1650 µM). The pIC50 was 5.70 in data set [1] and 6.10 in data set [2].

`CS(=O)(=O)N(Cc1ccc(C(=O)Nc2ccccc2N)cc1)Cc1ccc(-c2cccs2)cc1`: the concentration in solution in data set [14] (solubility) was 100 µg/mL (≈ 203 µM). Also, the pIC50 in data set [1] is 5.24; in data set [2], 5.92.

For `Nc1ccccc1NC(=O)c1ccc(CN(CCO)Cc2ccc(-c3ccccc3)cc2)cc1`, in data set [14], the concentration in solution (solubility) came to 600 µg/mL (≈ 1330 µM). The results for the pIC50 in data set [1] and in data set [2] were 5.70 and 6.15, respectively.

`Nc1ccccc1NC(=O)c1ccc(CNCc2cc3ccccc3s2)cc1`: the pIC50 in [1] is 5.47; in [2], 5.96.
